Assay results as given in paper PMC9532374 (Cancer research, 2022).

Columns and labels:
[1] = system: histone H3; assay: PMA-induced citrullination of histone H3 in mouse neutrophils; type: cell-based; settings: in vitro
[2] = system: LL2; assay: Viability of LL2 tumor cell line in vitro; type: cell-based, mouse
[3] = system: Ly6G+ cells; assay: Suppression assay with Ly6G+ cells generated from HPC in the presence of TES; type: cell-based, mouse
[4] = system: M-MDSC, TAMs; assay: Gene expression in spleen M-MDSC or TAMs treated in vitro; type: cell-based, mouse; settings: in vitro treatment of spleen M-MDSC or TAMs from LL2-bearing mice
[5] = system: M-MDSC, TAM, PMN-MDSC; assay: Suppression assay with myeloid cells isolated from treated mice; type: in vivo, mouse; settings: cells from JBI-589-treated mice
[6] = system: LL2 tumors; assay: LL2 tumor model in mice; type: in vivo, mouse
[7] = system: BM and spleen neutrophils; type: in vivo, mouse; settings: neutrophils from JBI-589-treated LL2-bearing mice re-stimulated in vitro with LL2 cell supernatant
[8] = system: CXCR2; assay: CXCR2 expression on neutrophils treated with JBI-589 in vitro; type: cell-based
[9] = system: B16F10; assay: Viability of B16F10 tumor cell line in vitro; type: cell-based, mouse
[10] = system: B16F10 tumors; assay: B16F10 tumor model in mice; type: in vivo, mouse; settings: B16F10-bearing mice; 50 mg/kg b.i.d., daily, oral gavage
Summary of the method: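 Male and female mice, 6–8 weeks old, were given 0.3× 10^6 B16F10 cells s.c. into the right flank. Cells were grown in DMEM with 10% FBS and were Mycoplasma-negative. Test compound was given by oral gavage. Read-out was the kinetics of primary tumor growth.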

[11] = system: mouse neutrophils; assay: Viability / toxicity in mouse neutrophils; type: cell-based
[12] = system: BM neutrophils; assay: Transwell chemotaxis of mouse neutrophils toward CXCL1; type: cell-based
Summary of the method: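 Bone marrow Ly6G+ neutrophils were MACS-isolated (>95% pure) and pre-incubated with 10 μM test compound for 2 h. They were placed in a 3 μm Transwell, 0.1 × 10^6 cells on top, with CXCL1 in Advanced RPMI below. After 1 h at 37°C, migrated cells were counted. Spontaneously migrating cells were subtracted.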

[13] = system: CXCR4; assay: CXCR4 surface expression on Ly6G+ cells from treated LL2-bearing mice; type: in vivo, mouse; settings: JBI-589 treated LL2-bearing mice
Summary of the method: (§1)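 LL2 cells (0.3× 10^6) were injected s.c. into the right flank. Mice received test compound at 50 mg/kg b.i.d. daily by oral gavage. Cells were Fc-blocked for 10 min, then antibody-stained for 20 min on ice with Live/Dead Aqua. Surface receptor was measured by flow cytometry on CD45+CD11b+Ly6G+ cells.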

[14] = Pharmacokinetic study in mice, oral; type: in vivo, Balb/c male mice; settings: 10 mg/kg via oral gavage
Summary of the method: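 Male Balb/c mice (6–8 weeks, 22–25 g) received 10 mg/kg test compound by oral gavage, as a suspension in Tween-80 and 0.5% methyl cellulose. Sparse blood sampling (~100 μL; three mice per point) was done at 0.25–24 h into K2EDTA tubes. Plasma was separated by centrifugation at 10,000 rpm for 5 min at 4°C.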

[15] = system: CXCR2; assay: CXCR2 surface expression on Ly6G+ cells from treated LL2-bearing mice; type: in vivo, mouse; settings: JBI-589 treated LL2-bearing mice
Summary of the method: as §1

[16] = system: CXCR2; assay: CXCR2 expression in human PB neutrophils; type: cell-based
Summary of the method: (§2)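 Peripheral blood neutrophils came from healthy donors or cancer patients. They were collected at the Histopaque 1.077/1.119 interphase after double-density gradient centrifugation, followed by RBC lysis, with CD15 staining to confirm purity. Cells were exposed to 10 μM test compound for 1–4 h. Receptor mRNA was measured by SYBR Green qPCR normalized to β-actin, and surface level by flow cytometry.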

[17] = system: human neutrophils; assay: Chemotaxis of human neutrophils toward IL-8; type: cell-based; settings: 10 μM for 4h
Summary of the method: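 Human neutrophils were treated with 10 μM test compound for 4 h. They were then placed in a 3 μm pore Transwell, 0.1 × 10^6 cells in Advanced RPMI in the insert, with chemoattractant in medium below. After 1 h at 37°C and 5% CO2, migrated cells in the bottom well were counted.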

[18] = system: CXCR4; assay: CXCR4 expression in human PB neutrophils; type: cell-based
Summary of the method: as §2

[19] = system: CXCR4; assay: CXCR4 surface expression on neutrophils differentiated in vitro from HPC; type: cell-based, mouse; settings: 10 μM
Summary of the method: (§3)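 Bone marrow hematopoietic progenitors were lineage-depleted and cultured in RPMI with GM-CSF (20 ng/mL), with or without 25% LLC tumor explant supernatant and with or without 10 μM test compound. The supernatant came from ~1.5 cm tumors, minced, incubated overnight at 37°C and 0.22 μm filtered. Surface CXCR2/CXCR4 was measured by flow cytometry.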

[20] = biological target: PAD (Mus musculus, UniProt Q9Z183); assay: PAD activity assay in BM neutrophils of tumor-bearing mice; type: cell-based; settings: BM Ly6G+ cells pretreated for 2h with GSK484
Summary of the method: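 Bone marrow Ly6G+ cells (MACS) from tumor-free or tumor-bearing mice were pretreated for 2 h with inhibitor. Cells were lysed at 1×10^8 cells/mL and lysates incubated with 10 mM BAEE for 30 min at 37°C. Colour reagent (acids, ammonium iron sulfate, DAMO, thiosemicarbazide) was added, samples heated at 95–100°C for 15 min, and absorbance read at 540 nm.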

[21] = system: CXCR2; assay: CXCR2 surface expression on neutrophils differentiated in vitro from HPC; type: cell-based, mouse; settings: 10 μM
Summary of the method: as §3

[22] = system: human neutrophils; assay: Viability of human neutrophils; type: cell-based; settings: four-hour treatment, 10 μM
[23] = system: T cells; assay: T cell proliferation, human PB MNC stimulated with CD3/CD28 Dynabeads; type: cell-based; settings: 10 μM pre-treatment 2h; healthy donors or cancer patients; 72h
Summary of the method: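 Peripheral blood mononuclear cells (Ficoll-Paque; healthy donors or multiple myeloma patients) were labeled with CellTrace Far Red. Cells were pre-treated for 2 h with 10 μM test compound or DMSO vehicle and stimulated with CD3/CD28 Dynabeads for 72 h. Dye dilution was read by flow cytometry in gated CD4+ and CD8+ T cells.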

[24] = system: Mouse HPC; assay: HPC differentiation in vitro with GM-CSF with or without LLC TES; type: cell-based; settings: 10 μM; presence or absence of TES; 5 days of culture
Summary of the method: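 Bone marrow HPC from WT or PAD4 KO mice were lineage-depleted and differentiated in RPMI with GM-CSF (20 ng/mL), with or without 25% LLC explant supernatant and with or without 10 μM test compound, for 5 days. Proportion and absolute number of Ly6G+ cells were determined by flow cytometry in Aqua-negative cells.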

[25] = system: CD4+ T cells; assay: IFN-γ production by human T cells; type: cell-based; settings: 10 μM pre-treatment; 5h stimulation
Summary of the method: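 Peripheral blood mononuclear cells from healthy donors or multiple myeloma patients were Ficoll-Paque isolated. Cells were pre-treated with 10 μM test compound or DMSO vehicle, then stimulated for 5 h with a cell stimulation cocktail with or without protein transport inhibitors. IFN-γ and IL-2 were measured by flow cytometry in gated CD4+ and CD8+ T cells.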

[26] = 10 μM for 4h, healthy donors and cancer patients, flow cytometry

PAD, sequence (Q9Z183 whole entry): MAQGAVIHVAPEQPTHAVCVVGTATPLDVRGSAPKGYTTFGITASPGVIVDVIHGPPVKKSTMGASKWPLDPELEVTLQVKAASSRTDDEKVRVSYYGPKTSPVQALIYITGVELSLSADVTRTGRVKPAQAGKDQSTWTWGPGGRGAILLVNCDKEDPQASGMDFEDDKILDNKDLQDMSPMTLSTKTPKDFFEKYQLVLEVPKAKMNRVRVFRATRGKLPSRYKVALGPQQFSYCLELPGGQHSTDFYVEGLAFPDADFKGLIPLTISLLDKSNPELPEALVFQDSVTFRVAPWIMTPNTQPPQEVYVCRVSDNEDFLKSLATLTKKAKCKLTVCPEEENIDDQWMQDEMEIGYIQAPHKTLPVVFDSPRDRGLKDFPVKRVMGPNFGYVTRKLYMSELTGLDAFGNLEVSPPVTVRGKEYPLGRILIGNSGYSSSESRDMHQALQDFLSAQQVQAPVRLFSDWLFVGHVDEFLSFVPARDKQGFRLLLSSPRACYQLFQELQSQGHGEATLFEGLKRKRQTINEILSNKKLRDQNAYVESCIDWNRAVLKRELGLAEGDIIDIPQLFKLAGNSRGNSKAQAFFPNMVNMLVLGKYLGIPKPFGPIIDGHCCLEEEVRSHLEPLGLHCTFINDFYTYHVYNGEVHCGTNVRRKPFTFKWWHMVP

Cc1c(-c2cc3ccccc3n2Cc2ccc(F)cc2)nc2cc(C(=O)N3CCC[C@@H](N)C3)ccn12 [JBI-589, (R)-(3-aminopiperidin-1-yl)(2-(1-(4-fluorobenzyl)-1H-indol-2-yl)-3-methylimidazo[1,2-a]pyridin-7-yl)methanone]
PMA-induced citrullination of histone H3 [1]: inhibited PMA-induced citrullination of histone H3 in mouse neutrophils in a dose-dependent manner | viability of LL2 tumor cell line [2]: No effect | suppressive activity of Ly6G+ cells generated in vitro from HPC in the presence of TES ([3]; JBI-589): no effect | expression of genes encoding soluble factors involved in pro-tumorigenic effect [4]: did not affect | suppressive activity of M-MDSC, TAM and PMN-MDSC [5]: did not affect suppressive activity | infiltration of tumor tissues with activated CD8+ and CD4+ T cells ([6]; LL2-bearing mice): increased infiltration | frequency of LSK, GMP, CMP and MEP and their proliferation in spleens ([6]; LL2-bearing mice, treated vs control): No differences | primary tumor growth ([6]; LL2-bearing mice, 50 mg/kg, twice a day, daily, oral gavage): markedly reduced | lung metastatic lesions ([6]; LL2-bearing mice, IVIS): almost undetectable | inhibition of primary tumor growth by ICB on addition of JBI-589 ([6]; LL2-bearing mice, JBI-589 50 mg/kg b.i.d. plus anti-CTLA-4 and anti-PD-1 antibodies): significantly enhanced | presence of tumor-associated neutrophils ([6]; LL2-bearing mice, flow cytometry): significant decrease | cellularity of the BM ([6]; mouse, in vivo): did not affect | NET formation by BM and spleen neutrophils [7]: unable to produce NETs | CXCR2 expression on neutrophil [8]: significantly downregulated | viability of B16F10 tumor cell line [9]: No effect | primary tumor growth [10]: markedly reduced | toxicity in mouse neutrophils ([11]; in vitro, JBI-589): without noticeable toxicity | CXCL1-induced migration of neutrophils ([12]; in vitro, JBI-589): reduced | CXCR4 receptor expression in Ly6G+ cells [13]: but not CXCR4 | oral bioavailability [14]: excellent oral bioavailability | CXCR2 receptor expression in Ly6G+ cells [15]: significant down-regulation

COc1cc(C(=O)N2CC[C@@H](O)[C@@H](N)C2)cc2nc(-c3cc4ccccc4n3CC3CC3)n(C)c12 [GSK484]
CXCR2 receptor expression in neutrophils [16, 26]: dramatically reduced | CXCR2 receptor (surface) level ([16]; 4h after treatment, 10 μM, HD neutrophils, time course): significant downregulation | surface level of CXCR2 protein ([16]; one-hour treatment, 10 μM, HD neutrophils): not affecting | CXCR2 gene expression ([16]; one-hour treatment, 10 μM, HD neutrophils, qPCR): significantly downregulated | chemotaxis of neutrophils toward IL-8 [17]: decreased chemotaxis | immune suppressive activity of Ly6G+ cells generated in the presence of TES ([3]; inhibitor present during HPC differentiation): did not abrogate | gene or protein expression of CXCR4 ([18]; 10 μM for 1–4h, HD neutrophils): did not affect | neutrophil CXCR4 receptor expression [18, 26]: did not affect expression | CXCR4 expression in the presence of TES ([19]; with LLC TES): reduced its expression in the presence of TES | CXCR4 expression in control ([19]; without TES): slightly decreased | tumor-induced up-regulation of PAD activity in PMN [20]: completely abrogated | up-regulation of CXCR2 in the presence of TES ([21]; with LLC TES): abrogated up-regulation of CXCR2 | baseline CXCR2 expression ([21]; without TES): reduced baseline CXCR2 expression | viability of neutrophils ([11]; mouse neutrophils): did not affect | CXCL1-induced chemotaxis of neutrophils ([12]; BM neutrophils pre-incubated with 10 μM for 2h): reduced | viability of neutrophils [22]: did not affect viability | T cell proliferation [23]: slightly decreased | HPC differentiation (proportion and absolute number of Ly6G+ cells) [24]: had no effect | IFN-γ production by CD4+ T cells [25]: reduced IFN-γ production
